Assay results gathered from unrelated publications.
Compare with care: the assays were run in different laboratories.
Target: Serine/threonine-protein kinase ULK1 (ULK1, Homo sapiens, UniProt O75385)
Sequence (O75385 1-1050, as in one of the studies): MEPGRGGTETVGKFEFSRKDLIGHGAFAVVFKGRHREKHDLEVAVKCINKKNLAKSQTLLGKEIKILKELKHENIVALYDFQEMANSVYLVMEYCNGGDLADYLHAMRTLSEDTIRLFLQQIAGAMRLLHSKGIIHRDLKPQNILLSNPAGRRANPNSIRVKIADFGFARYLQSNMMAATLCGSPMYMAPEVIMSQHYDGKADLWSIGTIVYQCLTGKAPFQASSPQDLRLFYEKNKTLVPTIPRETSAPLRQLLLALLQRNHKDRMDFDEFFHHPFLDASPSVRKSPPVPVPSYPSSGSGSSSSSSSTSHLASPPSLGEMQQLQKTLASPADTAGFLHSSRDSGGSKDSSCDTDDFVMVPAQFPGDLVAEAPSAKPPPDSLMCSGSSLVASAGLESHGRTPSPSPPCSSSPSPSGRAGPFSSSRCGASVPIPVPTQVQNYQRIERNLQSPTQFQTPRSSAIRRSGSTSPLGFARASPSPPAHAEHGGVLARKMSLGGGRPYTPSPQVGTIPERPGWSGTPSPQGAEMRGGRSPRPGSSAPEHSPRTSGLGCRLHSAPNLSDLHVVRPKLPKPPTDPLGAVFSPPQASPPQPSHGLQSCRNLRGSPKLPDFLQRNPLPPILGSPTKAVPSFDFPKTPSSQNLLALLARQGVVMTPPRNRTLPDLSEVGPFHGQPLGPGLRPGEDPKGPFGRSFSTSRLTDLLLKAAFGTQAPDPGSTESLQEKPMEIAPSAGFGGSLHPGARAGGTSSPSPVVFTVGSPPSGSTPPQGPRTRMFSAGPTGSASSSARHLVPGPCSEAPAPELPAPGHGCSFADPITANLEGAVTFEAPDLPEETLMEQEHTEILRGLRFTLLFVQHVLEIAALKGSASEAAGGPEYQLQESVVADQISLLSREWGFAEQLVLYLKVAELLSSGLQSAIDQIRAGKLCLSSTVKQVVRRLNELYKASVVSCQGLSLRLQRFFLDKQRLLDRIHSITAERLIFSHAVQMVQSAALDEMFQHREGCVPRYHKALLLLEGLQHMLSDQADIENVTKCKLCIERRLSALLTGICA

Compound	assay	conditions	endpoint	value
C[C@H]1CC[C@H](n2c3cnccc3c3cnc(Nc4ccc5c(n4)CCN(C(=O)CO)C5)nc32)CC1	cell-free assay	1 µM	remaining signal	94%
C=CC(=O)N1CCC([C@@H]2CCNc3c(C(N)=O)c(-c4ccc(Oc5ccccc5)cc4)nn32)CC1	enzyme activity, inhibitor	1 µM	inhibition	0%
COc1ccc2oc(-c3ccc4nc(N)oc4c3)c/c(=N\c3ccccc3NC(=O)CCN)c2c1	binding	1 µM	remaining binding	99%
C1=C/COCc2cc(ccc2OCCN2CCCC2)Nc2nccc(n2)-c2cccc(c2)COC/1	cell-free assay	0.1 µM	remaining signal	90%
COc1ccc2[nH]c3c4[nH]c5ccc(OC)cc5c4c4c(c3c2c1)C(=O)NC4=O	binding	1 µM	remaining binding	100%
Cc1cc(S(=O)(=O)N[C@H]2CC[C@H](CN3CCN(c4ccc(C5CCC(=O)NC5=O)cc4F)CC3)CC2)ccc1Nc1ncc(C(F)(F)F)c(N2CCC[C@](C)(O)C2)n1 (stereo partly drawn)	binding, competition with immobilised ligand	1 µM	remaining binding	5.7%
CO[C@@H]1[C@H](N(C)C(=O)c2ccccc2)C[C@H]2O[C@]1(C)n1c3ccccc3c3c4c(c5c6ccccc6n2c5c31)C(=O)NC4	enzyme activity, inhibitor	1 µM	inhibition	7%
C[C@]1(O)CCCN(c2nc(Nc3ccc(S(=O)(=O)N[C@H]4CC[C@H](CN5CCN(c6ccc(C7CCC(=O)NC7=O)cc6F)CC5)CC4)cc3F)ncc2C(F)(F)F)C1 (stereo partly drawn)	binding, competition with immobilised ligand	1 µM	remaining binding	49%
CCCCC(=O)Nc1ccc(-c2ccc3ncn(CCC)c(=O)c3c2)cn1	binding, competition with immobilised ligand	0.5 µM	remaining binding	94%
